ChEMBL document CHEMBL1133667, “A structure-affinity relationship study on derivatives of N-[2-[4-(4-Chlorophenyl)piperazin-1-yl]ethyl]-3-methoxybenzamide, a high-affinity and selective D(4) receptor ligand” (J Med Chem, 2000)

Tests used:
D(2) dopamine receptor [1] = biological target: T1, D(2) dopamine receptor (Homo sapiens, UniProt P14416); experiment: In vitro binding affinity at human Dopamine receptor D2 (long) by [3H]spiroperidol displacement.
[2] = biological target: T2, Adrenergic receptor alpha-1 (Rattus norvegicus) (UniProt P15823+P23944+P43140); experiment: (§1) Tested in vitro for % inhibition against alpha-1 adrenergic receptor; assay type: protein assay; design: concentration or dose not given beside the values; conditions: concentration not given here
Outline: (§2)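 Drug at 10^-5–10^-11 M, 50 min at 25 °C. Filtered on GF/B filters presoaked in 0.5% polyethylenimine. Nonspecific binding with 1 µM prazosin. Percentage inhibition of specific binding reported at the stated concentration.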

[3] = biological target: T3, Adrenergic receptor alpha-1 (Rattus norvegicus, UniProt P15823+P23944+P43140); experiment: In vitro binding affinity towards alpha-1 adrenergic receptor by using [3H]prazosin in rat brain cortex membranes.; assay type: cell membranes
T3 sequence (P15823 whole entry): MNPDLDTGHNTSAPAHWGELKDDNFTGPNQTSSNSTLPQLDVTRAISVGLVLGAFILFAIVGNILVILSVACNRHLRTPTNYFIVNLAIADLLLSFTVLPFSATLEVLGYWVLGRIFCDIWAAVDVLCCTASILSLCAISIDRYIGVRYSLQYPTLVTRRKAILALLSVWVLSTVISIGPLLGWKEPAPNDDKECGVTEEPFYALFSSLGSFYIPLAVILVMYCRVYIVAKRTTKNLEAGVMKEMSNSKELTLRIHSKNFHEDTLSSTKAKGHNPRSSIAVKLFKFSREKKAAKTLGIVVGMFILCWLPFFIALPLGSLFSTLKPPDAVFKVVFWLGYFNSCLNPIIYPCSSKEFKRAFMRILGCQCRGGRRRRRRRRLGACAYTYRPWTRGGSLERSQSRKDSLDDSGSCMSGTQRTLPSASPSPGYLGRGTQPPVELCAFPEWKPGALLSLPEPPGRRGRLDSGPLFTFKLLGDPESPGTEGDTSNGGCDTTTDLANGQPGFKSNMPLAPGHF
T3 sequence (P23944 whole entry): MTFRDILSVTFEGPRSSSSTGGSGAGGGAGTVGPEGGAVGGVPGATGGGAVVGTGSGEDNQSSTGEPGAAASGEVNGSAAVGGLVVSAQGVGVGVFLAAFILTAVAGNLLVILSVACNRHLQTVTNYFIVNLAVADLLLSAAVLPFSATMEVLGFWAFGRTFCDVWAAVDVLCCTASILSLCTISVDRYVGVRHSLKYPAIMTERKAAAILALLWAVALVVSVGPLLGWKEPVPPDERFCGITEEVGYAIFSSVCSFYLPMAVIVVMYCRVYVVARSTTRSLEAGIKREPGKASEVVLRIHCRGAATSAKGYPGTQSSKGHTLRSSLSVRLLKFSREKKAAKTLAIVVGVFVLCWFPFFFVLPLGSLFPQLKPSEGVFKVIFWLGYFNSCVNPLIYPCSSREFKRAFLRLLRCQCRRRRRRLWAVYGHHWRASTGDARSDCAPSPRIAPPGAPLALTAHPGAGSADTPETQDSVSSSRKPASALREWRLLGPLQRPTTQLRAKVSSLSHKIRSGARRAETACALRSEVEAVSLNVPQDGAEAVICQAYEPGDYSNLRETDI
T3 sequence (P43140 whole entry): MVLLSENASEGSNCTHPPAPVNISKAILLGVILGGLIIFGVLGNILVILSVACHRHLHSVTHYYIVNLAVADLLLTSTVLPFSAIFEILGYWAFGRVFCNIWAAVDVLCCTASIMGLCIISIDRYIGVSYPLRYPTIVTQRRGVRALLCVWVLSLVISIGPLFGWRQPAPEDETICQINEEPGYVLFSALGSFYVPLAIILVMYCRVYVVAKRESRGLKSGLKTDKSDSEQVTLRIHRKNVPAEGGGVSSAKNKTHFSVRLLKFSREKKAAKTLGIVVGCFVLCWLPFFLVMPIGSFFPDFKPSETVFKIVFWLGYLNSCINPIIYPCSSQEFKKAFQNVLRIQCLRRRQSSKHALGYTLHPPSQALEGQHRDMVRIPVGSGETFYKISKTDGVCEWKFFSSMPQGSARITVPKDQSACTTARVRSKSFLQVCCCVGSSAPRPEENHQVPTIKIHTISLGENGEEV

[4] = biological target: T4, 5-hydroxytryptamine receptor 1A (Rattus norvegicus, UniProt P19327); experiment: In vitro binding affinity at 5-hydroxytryptamine receptor 1A receptor in rat hippocampal membranes by [3H]8-OH-DPAT displacement.; assay type: cell membranes, Hippocampus
T4 sequence (P19327 whole entry): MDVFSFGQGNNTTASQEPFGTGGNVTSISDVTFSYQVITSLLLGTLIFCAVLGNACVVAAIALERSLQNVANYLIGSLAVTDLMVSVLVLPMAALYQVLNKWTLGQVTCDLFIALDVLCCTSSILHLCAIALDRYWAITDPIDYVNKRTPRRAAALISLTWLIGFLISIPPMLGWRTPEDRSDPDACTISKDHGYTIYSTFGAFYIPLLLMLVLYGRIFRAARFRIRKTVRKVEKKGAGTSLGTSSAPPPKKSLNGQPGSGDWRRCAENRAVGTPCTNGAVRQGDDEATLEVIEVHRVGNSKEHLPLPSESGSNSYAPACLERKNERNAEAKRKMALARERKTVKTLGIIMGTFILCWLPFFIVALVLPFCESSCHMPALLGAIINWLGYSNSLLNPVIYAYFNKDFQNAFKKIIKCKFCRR

D(4) dopamine receptor = biological target: T5, D(4) dopamine receptor (Homo sapiens, UniProt P21917); experiment: In vitro binding affinity at human Dopamine receptor D4.4 by [3H]YM-09151-2 displacement.
T5 sequence (P21917 whole entry): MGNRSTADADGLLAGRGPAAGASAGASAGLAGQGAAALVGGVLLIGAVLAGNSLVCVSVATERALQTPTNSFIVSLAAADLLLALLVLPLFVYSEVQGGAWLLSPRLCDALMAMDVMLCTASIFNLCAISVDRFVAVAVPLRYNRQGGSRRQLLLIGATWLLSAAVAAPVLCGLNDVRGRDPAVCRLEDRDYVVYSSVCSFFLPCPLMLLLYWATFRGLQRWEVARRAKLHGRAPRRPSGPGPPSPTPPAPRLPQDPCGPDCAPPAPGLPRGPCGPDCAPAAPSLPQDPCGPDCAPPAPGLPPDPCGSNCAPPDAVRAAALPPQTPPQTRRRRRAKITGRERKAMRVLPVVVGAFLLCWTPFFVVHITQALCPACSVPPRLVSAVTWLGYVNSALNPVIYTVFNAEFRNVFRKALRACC

[5] = biological target: T2, Adrenergic receptor alpha-1 (Rattus norvegicus); experiment: Tested in vitro for %inhibition against alpha-1 adrenergic receptor; assay type: protein assay; conditions: concentration not given here; outline: as §2
[6] = biological target: T2, Adrenergic receptor alpha-1 (Rattus norvegicus); experiment: as §1; assay type: protein assay; conditions: concentration not given here; outline: as §2
[7] = biological target: T6, 5-hydroxytryptamine receptor 1A (Rattus norvegicus) (UniProt P19327); experiment: Tested in vitro for % inhibition against (serotonin)5-HT 1A receptor.; conditions: concentration not given here
T6 sequence (whole entry): T4 sequence (P19327 whole entry)

D(2) dopamine receptor [8] = biological target: T1, D(2) dopamine receptor; experiment: In vitro binding affinity towards human Dopamine receptor D2L, using [3H]spiroperidol radioligand in Sf9 baculovirus expression.

T1 sequence (P14416 whole entry): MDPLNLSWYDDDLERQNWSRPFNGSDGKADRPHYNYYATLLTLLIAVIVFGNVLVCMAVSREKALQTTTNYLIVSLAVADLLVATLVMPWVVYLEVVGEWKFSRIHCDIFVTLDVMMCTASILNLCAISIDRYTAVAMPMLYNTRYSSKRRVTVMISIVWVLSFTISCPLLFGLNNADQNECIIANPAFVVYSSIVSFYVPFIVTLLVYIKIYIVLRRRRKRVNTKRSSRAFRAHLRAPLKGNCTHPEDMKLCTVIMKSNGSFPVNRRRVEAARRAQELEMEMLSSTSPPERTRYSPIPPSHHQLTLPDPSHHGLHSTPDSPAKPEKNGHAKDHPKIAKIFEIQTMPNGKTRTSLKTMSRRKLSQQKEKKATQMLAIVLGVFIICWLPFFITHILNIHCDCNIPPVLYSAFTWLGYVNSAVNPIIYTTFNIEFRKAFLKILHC

Row | Ki (D(2) dopamine receptor [1]) [nM] | inhibition [2] [%] | Ki [3] [nM] | Ki [4] [nM] | Ki (D(4) dopamine receptor) [nM] | Ki (D(2) dopamine receptor [8]) [nM] | Structure (SMILES) | inhibition [5] [%] | inhibition [6] [%] | inhibition [7] [%]
1 | 3960 | 33 | > 850 | 11 | 141 | – | COc1ccc2c(c1)C(=O)N(CCN1CCN(c3ccc(Cl)cc3)CC1)CC2 | – | – | –
2 | 3180 | 27 | > 850 | 821 | 32 | – | COc1cccc2c1CCCC2NCCN1CCN(c2ccc(Cl)cc2)CC1.Cl.Cl (stereo unspecified) | – | – | –
3 | 3400 | 34 | > 850 | 105 | 416 | – | COc1cccc2c1CCCC2CCCN1CCN(c2ccc(Cl)cc2)CC1 (stereo unspecified) | – | – | –
4 | > 850 | – | 146 | 37 | 21 | – | COc1cccc(C(=O)CCCCN2CCN(c3ccc(Cl)cc3)CC2)c1 | – | – | –
5 | 2550 | – | 908 | 183 | 4 | – | COc1cccc(C(=O)CCCN2CCN(c3ccc(Cl)cc3)CC2)c1 | – | – | –
6 | – | – | 631 | 451 | 42 | 3170 | COc1cccc2c1CCN(CCN1CCN(c3ccc(Cl)cc3)CC1)C2=O | – | – | –
7 | 980 | 19 | > 850 | 708 | 391 | – | COc1ccc2c(c1)C(CCCN1CCN(c3ccc(Cl)cc3)CC1)CCC2 (stereo unspecified) | – | – | –
8 | > 850 | – | 678 | 45 | 280 | – | COc1cccc(C(=O)CCCCCN2CCN(c3ccc(Cl)cc3)CC2)c1 | – | – | –
9 | 282 | – | 303 | 859 | 42 | – | COc1cccc(NC(=O)CCN2CCN(c3ccc(Cl)cc3)CC2)c1 | – | – | –

Row | Structure (SMILES) | Ki (D(2) dopamine receptor [1]) [nM] | inhibition [2] [%] | Ki [3] [nM] | Ki [4] [nM] | Ki (D(4) dopamine receptor) [nM] | Ki (D(2) dopamine receptor [8]) [nM] | inhibition [5] [%] | inhibition [6] [%] | inhibition [7] [%]
10 | COc1ccc2c(c1)C(NCCN1CCN(c3ccc(Cl)cc3)CC1)CCC2 (stereo unspecified) | 262 | 37 | > 850 | > 850 | 46 | – | – | – | –
11 | COc1cccc(CCCCN2CCN(c3ccc(Cl)cc3)CC2)c1 | 2740 | – | > 850 | 514 | 204 | – | 25 | – | –
12 | COc1cccc(C(=O)N(C)CCN2CCN(c3ccc(Cl)cc3)CC2)c1 | > 850 | – | > 850 | > 850 | 180 | – | – | 22 | 18
13 | COc1cccc(CNCCN2CCN(c3ccc(Cl)cc3)CC2)c1 | 5000 | 12 | > 850 | > 850 | 23 | – | – | – | –
